The values that follow come from PMC3269097 (Journal of Medicinal Chemistry, 2011).

One data set addresses human GluK2 (Homo sapiens, UniProt Q13002). In kind it is cell-based. Conditions: tested at a concentration of 100 μM. In outline: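 HEK293 cells stably expressing homomeric human GluK2(Q), passaged no more than 20 times. Ca2+ influx read by fluorescence plate reader with concanavalin A present. Test compound is added over a range of concentrations, then L-glutamate plus antagonist (final glutamate 10 μM). Curves are fitted with slope fixed at 1 and top/bottom fixed at 100%/0% inhibition. KB is derived from IC50 by Cheng-Prusoff.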

The target of data set [1] is GluN1a/GluN2A NMDAR (Rattus norvegicus, UniProt Q00959). In kind it is cell-based. The conditions noted are these: at a concentration of 100 μM.
For data set [2], the target named is GluN1a/GluN2A NMDAR (Rattus norvegicus, UniProt P35439+Q00959). In kind it is cell-based.
In data set [3] the target is GluN1a/GluN2B NMDAR (Rattus norvegicus, UniProt Q00960). In kind it is cell-based. Conditions: at a concentration of 100 μM.
The target in data set [4] is GluN1a/GluN2B NMDAR (Rattus norvegicus, UniProt P35439+Q00960). In kind it is cell-based.
Sequence of GluN1a/GluN2B NMDAR (Rattus norvegicus, UniProt P35439+Q00960) (Q00960 27-1482, other chains not shown): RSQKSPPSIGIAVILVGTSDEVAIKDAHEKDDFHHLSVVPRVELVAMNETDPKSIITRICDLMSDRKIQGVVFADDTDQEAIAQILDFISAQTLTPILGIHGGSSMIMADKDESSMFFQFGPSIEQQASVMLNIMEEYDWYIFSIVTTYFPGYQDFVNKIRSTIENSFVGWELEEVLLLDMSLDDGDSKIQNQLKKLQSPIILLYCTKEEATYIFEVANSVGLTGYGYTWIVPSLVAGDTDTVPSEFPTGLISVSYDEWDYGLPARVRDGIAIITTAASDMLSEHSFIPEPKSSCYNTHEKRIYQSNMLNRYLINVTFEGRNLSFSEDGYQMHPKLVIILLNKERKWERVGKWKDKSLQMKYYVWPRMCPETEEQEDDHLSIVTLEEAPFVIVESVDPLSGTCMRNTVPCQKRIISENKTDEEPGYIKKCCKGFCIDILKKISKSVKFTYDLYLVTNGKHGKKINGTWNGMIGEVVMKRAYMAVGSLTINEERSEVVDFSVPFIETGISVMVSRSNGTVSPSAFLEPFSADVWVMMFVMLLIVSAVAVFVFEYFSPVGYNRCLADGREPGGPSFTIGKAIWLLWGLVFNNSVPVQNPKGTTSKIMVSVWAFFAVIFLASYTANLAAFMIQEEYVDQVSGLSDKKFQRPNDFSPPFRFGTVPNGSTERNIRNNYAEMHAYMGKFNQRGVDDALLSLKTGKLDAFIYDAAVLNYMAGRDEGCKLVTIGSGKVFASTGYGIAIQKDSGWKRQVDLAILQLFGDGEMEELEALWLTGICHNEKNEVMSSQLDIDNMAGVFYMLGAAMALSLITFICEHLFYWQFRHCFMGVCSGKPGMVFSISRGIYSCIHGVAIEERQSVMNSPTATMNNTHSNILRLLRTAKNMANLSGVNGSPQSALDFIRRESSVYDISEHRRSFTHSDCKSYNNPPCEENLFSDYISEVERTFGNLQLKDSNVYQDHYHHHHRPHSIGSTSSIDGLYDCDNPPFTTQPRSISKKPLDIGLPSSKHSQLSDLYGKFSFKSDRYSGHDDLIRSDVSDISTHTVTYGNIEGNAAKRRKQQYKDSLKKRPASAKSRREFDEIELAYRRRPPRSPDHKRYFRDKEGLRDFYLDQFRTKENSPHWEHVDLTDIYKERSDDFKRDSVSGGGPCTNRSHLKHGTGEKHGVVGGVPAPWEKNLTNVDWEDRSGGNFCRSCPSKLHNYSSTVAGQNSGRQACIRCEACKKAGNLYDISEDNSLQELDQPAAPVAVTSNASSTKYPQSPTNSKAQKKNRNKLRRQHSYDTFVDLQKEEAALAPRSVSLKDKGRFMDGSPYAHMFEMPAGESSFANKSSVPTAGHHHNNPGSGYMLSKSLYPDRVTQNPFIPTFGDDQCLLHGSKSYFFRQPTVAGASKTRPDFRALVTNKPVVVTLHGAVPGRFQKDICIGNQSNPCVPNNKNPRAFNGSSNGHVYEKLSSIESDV
The nature of the next data set: Solubility observations. In kind it is physicochemical. The conditions noted are these: for water solubility: at higher concentrations.
A further data set relates to AMPARs. The conditions noted are these: competition binding assays; ref [5c]; cited from earlier work.
Data set [5] deals with T1, human GluK1 (Homo sapiens, UniProt P39086). In kind it is cell-based. The conditions noted are these: from KB values.
Data set [6] has as its target T1, human GluK1. Nature of the data set: Electrophysiological assay. In kind it is cell-based. The conditions noted are these: electrophysiological assays. Summed up:
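Whole-cell patch clamp at −70 mV on HEK293 cells stably expressing homomeric human GluK1 or GluK3. Cells are bathed in HBS pH 7.4 at 20°C and lifted into a piezo-driven theta tube. 30 mM glutamate is applied for 100 ms every 20 s. Antagonist is added to both barrels for about 2 min, giving 5 concentrations per cell, each averaged over 6 sweeps. IC50 values are reported with 95% confidence intervals.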

In another data set the test system is native AMPARs. In kind it is cell-based, rat. Conditions: 100 μM, n=4. Summed up:
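Field EPSPs in transverse rat hippocampal slices (400 μm), perfused at 29°C. Mossy fibers stimulated via the dentate granule cell layer every 60 s. Responses averaged every 2 min and measured as 20–80% slope. Test compound at 100 μM perfused for 30 min. Results expressed as % of control slope, mean ± s.e.m., n=4, compared by Student's t test.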

For the next data set, the target named is wildtype (WT) GluK3 (Homo sapiens, UniProt Q13003). As to the kind of experiment: [3H]kainate competition binding to wildtype GluK3 membranes. The conditions noted are these: 18i 100 μM, 300 μM, 1 mM; 20 nM [3H]kainate. In outline:
(§1)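 Filtration binding on human GluK3a membranes. Wildtype comes from stably transfected HEK293 (hygromycin); the A660S mutant is transiently PEI-transfected for 48 h. Membranes are prepared by hypotonic sonication and washed in 50 mM Tris-citrate pH 7.4. Assay uses 20 nM [3H]kainate, with 1 mM kainate defining non-specific binding. Test compound at 100 μM, 300 μM and 1 mM; three experiments in triplicate.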

Data set [7] concerns the target GluK3 A660S mutant receptor (Homo sapiens, UniProt Q13003, A691S). As to the kind of experiment: [3H]kainate competition binding to GluK3 A660S mutant membranes. Conditions: 18i 100 μM, 300 μM, 1 mM; 20 nM [3H]kainate; compared with wild type. In outline:
as §1

Data set [8] concerns male Wistar rats with partial saphenous nerve ligation injury (PSNI). Nature of the data set: Nociceptive behaviour in rats, partial saphenous nerve ligation injury. In kind it is in vivo, rat. In outline: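 Male Wistar rats (~250 g) habituated to testing, tested before saphenous nerve injury. Test compound or vehicle given i.p. (n=5/group), testing starts 15 min later. Von Frey hairs applied to the plantar hindpaw (≤5 s, five times per paw, both paws); thresholds taken from stimulus-response curves. Radiant-heat withdrawal latency is the mean of three stimulations per paw.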

For data set [9], the target named is GluN1a/GluN2D NMDAR (Rattus norvegicus, UniProt Q62645). In kind it is cell-based.
Sequence of GluN1a/GluN2D NMDAR (Rattus norvegicus, UniProt Q62645) (Q62645 28-1323, other chains not shown): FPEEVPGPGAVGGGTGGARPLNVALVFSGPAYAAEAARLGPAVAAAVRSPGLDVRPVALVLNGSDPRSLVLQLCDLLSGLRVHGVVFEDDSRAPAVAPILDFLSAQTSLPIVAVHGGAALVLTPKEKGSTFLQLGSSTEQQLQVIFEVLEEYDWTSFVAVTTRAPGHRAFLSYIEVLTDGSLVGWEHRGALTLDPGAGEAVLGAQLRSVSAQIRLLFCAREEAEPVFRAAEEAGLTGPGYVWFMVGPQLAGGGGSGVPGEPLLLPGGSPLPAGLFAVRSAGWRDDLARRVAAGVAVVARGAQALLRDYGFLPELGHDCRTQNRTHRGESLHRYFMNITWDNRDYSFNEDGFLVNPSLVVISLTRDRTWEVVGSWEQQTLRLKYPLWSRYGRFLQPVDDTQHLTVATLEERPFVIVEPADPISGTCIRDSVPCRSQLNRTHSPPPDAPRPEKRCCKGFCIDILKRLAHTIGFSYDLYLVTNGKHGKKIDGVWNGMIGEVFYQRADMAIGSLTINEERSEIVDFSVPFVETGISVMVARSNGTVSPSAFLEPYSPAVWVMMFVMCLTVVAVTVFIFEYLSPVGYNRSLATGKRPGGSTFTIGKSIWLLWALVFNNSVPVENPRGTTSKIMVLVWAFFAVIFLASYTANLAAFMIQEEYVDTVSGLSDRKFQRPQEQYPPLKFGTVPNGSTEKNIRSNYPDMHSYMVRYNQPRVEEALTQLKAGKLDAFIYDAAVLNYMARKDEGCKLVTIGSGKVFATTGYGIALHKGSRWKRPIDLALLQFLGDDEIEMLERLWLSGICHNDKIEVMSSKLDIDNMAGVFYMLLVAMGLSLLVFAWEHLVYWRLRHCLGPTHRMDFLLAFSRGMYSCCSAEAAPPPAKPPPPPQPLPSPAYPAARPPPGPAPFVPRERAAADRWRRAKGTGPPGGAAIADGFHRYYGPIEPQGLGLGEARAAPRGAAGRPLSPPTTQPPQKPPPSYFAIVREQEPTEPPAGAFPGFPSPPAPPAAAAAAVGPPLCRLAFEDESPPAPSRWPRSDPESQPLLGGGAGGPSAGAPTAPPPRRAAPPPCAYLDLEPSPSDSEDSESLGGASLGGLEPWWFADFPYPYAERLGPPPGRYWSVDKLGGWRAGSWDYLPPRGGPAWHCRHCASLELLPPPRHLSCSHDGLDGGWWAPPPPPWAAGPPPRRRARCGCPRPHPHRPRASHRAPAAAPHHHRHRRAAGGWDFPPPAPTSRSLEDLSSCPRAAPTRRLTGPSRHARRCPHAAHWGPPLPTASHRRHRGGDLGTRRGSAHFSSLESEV
The next data set has as its target GluN1a/GluN2C NMDAR (Rattus norvegicus, UniProt P35439+Q00961). In kind it is cell-based.
For data set [10], the target named is GluN1a/GluN2D NMDAR (Rattus norvegicus, UniProt P35439+Q62645). In kind it is cell-based.
Sequence of GluN1a/GluN2D NMDAR (Rattus norvegicus, UniProt P35439+Q62645) (Q62645 28-1323, other chains not shown): as above

Sequence of GluN1a/GluN2C NMDAR (Q00961 20-1237, other chains not shown): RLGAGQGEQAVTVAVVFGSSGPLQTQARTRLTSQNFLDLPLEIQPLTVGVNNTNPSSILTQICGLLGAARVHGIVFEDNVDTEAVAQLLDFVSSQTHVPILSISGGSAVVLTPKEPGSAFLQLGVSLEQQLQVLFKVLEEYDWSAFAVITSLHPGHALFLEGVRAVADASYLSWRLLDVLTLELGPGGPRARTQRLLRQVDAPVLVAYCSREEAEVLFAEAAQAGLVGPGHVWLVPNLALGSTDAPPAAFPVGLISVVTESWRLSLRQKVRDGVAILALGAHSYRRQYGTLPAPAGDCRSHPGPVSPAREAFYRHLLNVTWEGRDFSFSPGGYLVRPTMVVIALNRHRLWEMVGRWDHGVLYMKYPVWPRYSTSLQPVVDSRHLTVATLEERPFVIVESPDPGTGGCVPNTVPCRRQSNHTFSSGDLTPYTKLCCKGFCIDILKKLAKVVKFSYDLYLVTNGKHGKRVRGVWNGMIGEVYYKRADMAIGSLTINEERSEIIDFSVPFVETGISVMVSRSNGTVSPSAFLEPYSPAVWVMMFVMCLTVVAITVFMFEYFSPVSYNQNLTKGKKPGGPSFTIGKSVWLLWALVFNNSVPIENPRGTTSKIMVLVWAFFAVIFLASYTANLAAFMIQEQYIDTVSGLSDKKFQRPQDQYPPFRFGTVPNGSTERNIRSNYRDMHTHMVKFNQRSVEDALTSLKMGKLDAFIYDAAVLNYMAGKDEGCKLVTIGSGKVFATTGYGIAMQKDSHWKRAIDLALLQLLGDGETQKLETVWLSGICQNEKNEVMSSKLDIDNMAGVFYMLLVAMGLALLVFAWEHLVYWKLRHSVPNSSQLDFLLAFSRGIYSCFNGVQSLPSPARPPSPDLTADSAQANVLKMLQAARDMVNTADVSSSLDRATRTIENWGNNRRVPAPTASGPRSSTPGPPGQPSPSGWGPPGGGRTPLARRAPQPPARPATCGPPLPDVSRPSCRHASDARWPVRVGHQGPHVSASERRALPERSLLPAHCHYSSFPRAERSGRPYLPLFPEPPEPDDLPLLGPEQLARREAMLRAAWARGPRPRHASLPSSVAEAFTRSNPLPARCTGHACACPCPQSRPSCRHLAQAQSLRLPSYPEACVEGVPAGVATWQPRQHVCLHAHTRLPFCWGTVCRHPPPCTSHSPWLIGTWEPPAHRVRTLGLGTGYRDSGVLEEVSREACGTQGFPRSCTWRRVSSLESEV
Sequence of human GluK2 (Q13002 32-908): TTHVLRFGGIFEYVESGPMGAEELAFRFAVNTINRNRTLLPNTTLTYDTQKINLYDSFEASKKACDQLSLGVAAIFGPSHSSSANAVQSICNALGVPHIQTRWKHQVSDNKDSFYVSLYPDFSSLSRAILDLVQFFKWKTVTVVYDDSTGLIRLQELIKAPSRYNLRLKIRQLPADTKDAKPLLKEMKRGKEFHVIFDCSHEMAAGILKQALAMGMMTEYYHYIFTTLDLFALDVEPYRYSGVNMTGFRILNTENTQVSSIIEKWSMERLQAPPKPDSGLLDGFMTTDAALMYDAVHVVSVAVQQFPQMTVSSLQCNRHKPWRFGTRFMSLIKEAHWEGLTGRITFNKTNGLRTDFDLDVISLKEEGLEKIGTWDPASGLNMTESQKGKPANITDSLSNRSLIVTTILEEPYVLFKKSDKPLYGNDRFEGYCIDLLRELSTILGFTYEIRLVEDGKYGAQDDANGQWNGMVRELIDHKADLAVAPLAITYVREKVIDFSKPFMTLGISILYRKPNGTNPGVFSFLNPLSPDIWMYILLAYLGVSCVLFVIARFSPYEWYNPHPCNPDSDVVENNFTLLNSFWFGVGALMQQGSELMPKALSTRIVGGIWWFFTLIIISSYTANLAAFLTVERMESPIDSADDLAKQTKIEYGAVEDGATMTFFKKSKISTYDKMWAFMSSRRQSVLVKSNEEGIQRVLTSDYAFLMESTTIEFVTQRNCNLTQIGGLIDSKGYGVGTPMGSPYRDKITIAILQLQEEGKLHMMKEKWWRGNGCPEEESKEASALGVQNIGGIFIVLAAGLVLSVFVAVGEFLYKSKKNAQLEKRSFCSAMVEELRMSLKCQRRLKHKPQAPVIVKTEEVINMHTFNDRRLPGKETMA

With `O=C(O)[C@H]1NCCN(C(=O)c2ccc3cc(I)ccc3c2)[C@H]1C(=O)O` (relative stereo) [Compound 18c, (2R*,3S*)-1-(6-Iodonaphthalene-2-carbonyl)piperazine-2,3-dicarboxylic acid], the GluK2 antagonist activity entry on human GluK2 is given as “no GluK2 antagonist activity”.
Regarding `O=C(O)[C@H]1NCCN(C(=O)c2ccc3cc(-c4ccccc4)ccc3c2)[C@H]1C(=O)O` (relative stereo) [Compound 18d, (2R*,3S*)-1-(6-Phenylnaphthalene-2-carbonyl)piperazine-2,3-dicarboxylic acid], the “antagonism of GluN2A” value at GluN1a/GluN2A NMDAR [1] is reported as 30–37%. For the same molecule, the 50% inhibitory concentration (IC50) against GluN1a/GluN2A NMDAR [2] and on GluN1a/GluN2B NMDAR [4] was more than 100 µM each time. The “antagonism of GluN2B” value on GluN1a/GluN2B NMDAR [3] is given as 30–37%. Moreover, the GluK2 antagonist activity entry at human GluK2 is “no GluK2 antagonist activity”. Also, the “solubility in electrophysiological recording buffer” value in “Solubility observations” (300 μM, room temperature, visible light scattering) is recorded as “insoluble at high concentrations”. The water solubility entry in the data set “Solubility observations” is reported as “poor water solubility”.
Consider `O=C(O)[C@H]1NCCN(C(=O)c2ccc3cc(Br)c4ccccc4c3c2)[C@H]1C(=O)O` (relative stereo) [Compound 18h, (2R*,3S*)-1-(9-Bromophenanthrene-3-carbonyl)piperazine-2,3-dicarboxylic acid], for which, in the data set on AMPARs, the “inhibition of [3H]AMPA binding” value was “only very weak inhibitors”.
Turning to `O=C(O)[C@H]1NCCN(C(=O)c2ccc3cc(I)c4ccccc4c3c2)[C@H]1C(=O)O` (relative stereo) [Compound 18i, (2R*,3S*)-1-(9-Iodophenanthrene-3-carbonyl)piperazine-2,3-dicarboxylic acid], the “fold higher affinity for GluK1 compared to 18c” value at human GluK1 [5] was found to be 1.7 fold. In addition, the “fold lower IC50 for GluK1 versus GluK3” value at human GluK1 [6] is listed as more than 100 fold. Also, the “AMPAR mediated fEPSP response in the presence of compound, % of slope” value in the data set on native AMPARs (30 min perfusion, control 100 ± 2%, mean ± s.e.m.) came out at 99 ± 2%. The “antagonist activity on AMPAR mediated EPSPs in CA3 region of the hippocampus” value in the data set with native AMPARs is listed as “no antagonist activity”. The “inhibition of [3H]kainate binding to wild type GluK3” value at wildtype (WT) GluK3 is listed as “low binding affinity”. Further, the “inhibition of [3H]kainate binding to A660S point mutant of GluK3” value in data set [7] is given as “more potently inhibited”. In [8] (30 mg/kg i.p., acute, day 7 after PSNI, n=5 per group), the “thermal withdrawal latency to radiant heat” value is “increased thermal withdrawal latency in these animals above baseline values”. The “mechanical withdrawal threshold (mechanical allodynia)” value in [8] (30 mg/kg i.p., acute, day 7 after PSNI, versus vehicle, n=5 per group) is listed as “completely reversed the drop in mechanical withdrawal threshold”. Moreover, in data set [8] (normal animals before nerve injury (not shown)), the “antinociceptive effects in normal animals” value is listed as “exerted antinociceptive effects”.
With `O=C(O)C1NCCN(C(=O)c2ccc3c(ccc4ccccc43)c2)C1C(=O)O` (single isomer, unassigned; (+)) [(+)-4, (+)-1-(Phenanthrene-2-carbonyl)piperazine-2,3-dicarboxylic acid], the “fold lower affinity for GluN2D than the (−)-4 isomer” value on GluN1a/GluN2D NMDAR [9] came to 50 fold.
In the case of `O=C(O)C1NCCN(C(=O)c2ccc3c(ccc4ccccc43)c2)C1C(=O)O` (stereo not drawn) [(±)-4], the GluK2 antagonist activity entry on human GluK2 is “no GluK2 antagonist activity”.
Consider `O=C(O)[C@@H]1[C@H](C(=O)O)NCCN1C(=O)c1ccc2c(ccc3ccccc32)c1` [(−)-4, (−)-1-(Phenanthrene-2-carbonyl)piperazine-2,3-dicarboxylic acid], for which the “fold higher affinity for GluK1 than the (+)-4 enantiomer” value at human GluK1 [5] was determined as 27 fold. In addition, at human GluK2, the GluK2 antagonist activity entry is “no GluK2 antagonist activity”.
Take `O=C(O)[C@H]1NCCN(C(=O)c2ccc3ccc4ccccc4c3c2)[C@H]1C(=O)O` [Compound 5]: in the data set on AMPARs, the “inhibition of [3H]AMPA binding” value is “only very weak inhibitors”. Besides, the “selectivity for GluN2D versus GluK1” value on GluN1a/GluN2D NMDAR [9] (GluN2D Ki versus GluK1 KB) is on record as “around 10 fold”. The GluK2 antagonist activity result on human GluK2 is “no GluK2 antagonist activity”.
On to `O=C(O)[C@H]1NCCN(C(=O)c2ccc(C#Cc3ccccc3)cc2)[C@H]1C(=O)O` [Compound 18k], for which the “inhibition of [3H]AMPA binding” value in the data set with AMPARs is listed as “only very weak inhibitors”. Further, at human GluK2, the GluK2 antagonist activity result is given as “no GluK2 antagonist activity”.
For the molecule `O=C(O)[C@H]1NCCN(C(=O)c2ccc(/N=N/c3ccccc3)cc2)[C@H]1C(=O)O` [Compound 18l], the “inhibition of [3H]AMPA binding” value with AMPARs was “only very weak inhibitors”. For the same molecule, the GluK2 antagonist activity result at human GluK2 was “no GluK2 antagonist activity”.
For the molecule `O=C(O)c1ccc2cc(C(=O)N3CCN[C@H](C(=O)O)[C@@H]3C(=O)O)ccc2c1` [Compound 19], the IC50 at GluN1a/GluN2C NMDAR, at GluN1a/GluN2A NMDAR [2], on GluN1a/GluN2D NMDAR [10] and on GluN1a/GluN2B NMDAR [4] was more than 100 µM in each case.
Consider `O=C(O)c1ccc(-c2ccc(C(=O)N3CCN[C@H](C(=O)O)[C@@H]3C(=O)O)cc2)cc1` [Compound 20], for which the “fold lower affinity for GluK1 compared to 34b” value on human GluK1 [5] is 5 fold. In addition, the IC50 at GluN1a/GluN2C NMDAR and against GluN1a/GluN2B NMDAR [4] was more than 100 µM in each case. In addition, in the data set “Solubility observations”, the water solubility entry was “poor water solubility”.
In the case of `O=C(O)[C@H]1NCCN(C(=O)c2ccc(CCc3ccccc3)cc2)[C@H]1C(=O)O` [Compound 21], the “fold lower affinity for GluK1 compared to 34b” value at human GluK1 [5] is “approximately 2 fold”. The “fold lower affinity for GluK1 compared to (±)-4” value (“fold lower affinity … (±)-4” for short) on human GluK1 [5] is 9 fold. The IC50 against GluN1a/GluN2C NMDAR, at GluN1a/GluN2A NMDAR [2], on GluN1a/GluN2D NMDAR [10] and on GluN1a/GluN2B NMDAR [4] was more than 100 µM throughout. Also, at GluN1a/GluN2D NMDAR [9] (at a concentration of 100 μM), the “antagonism of GluN2D” value is listed as ~ 10%.
As to `O=C(O)[C@H]1NCCN(C(=O)c2ccc(-c3ccccc3)cc2)[C@H]1C(=O)O` [Compound 34b], the GluK2 antagonist activity result at human GluK2 is listed as “no GluK2 antagonist activity”.
For the molecule `O=C(O)[C@@H]1NCCN(C(=O)c2ccc3c(ccc4ccccc43)c2)[C@H]1C(=O)O` [Compound 34d], the “fold lower affinity … (±)-4” value at human GluK1 [5] stood at 8 fold.
With `O=C(O)[C@H]1NCCN(C(=O)c2ccc3c(ccc4cc(Br)ccc43)c2)[C@H]1C(=O)O` [Compound 34e], the GluK2 antagonist activity result at human GluK2 is reported as “no GluK2 antagonist activity”.
Regarding `O=C(O)[C@H]1NCCN(Cc2ccc3c(ccc4ccccc43)c2)[C@H]1C(=O)O` [Compound 34f], the “fold lower affinity … (±)-4” value on human GluK1 [5] came to 5 fold.
Consider `O=C(O)[C@H]1NCCN(C(=O)c2ccc3c(c2)CCc2ccccc2-3)[C@H]1C(=O)O` [Compound 34g], for which the GluK2 antagonist activity entry at human GluK2 is “no GluK2 antagonist activity”.

One may read the IC50 as the concentration that inhibits the measured activity by half. Low values mean greater potency, high ones weaker potency.
